# Screens (PubChem)
# Compounds with a hit are over-represented: about 2.9% of the library has one in this group of screens.
# PRMT1 inh – PRMT1 methyltransferase inhibitors, primary screen, biochemical, fluorescence polarization | Protein arginine N-methyltransferase 1 (Homo sapiens), Q99873 | recombinant PRMT1, activity-based probe fluorescence polarization | inhibition, % at 2.79 µM | 1.3% of 370,000 active | AID 652257, 2013;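 active = inhibition above about 21% made by adding two undisclosed values, limit read from the data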
# ABHD5-PLIN5 inh – ABHD5-PLIN5 interaction inhibitors, primary screen, cell lysate, split luciferase complementation, luminescence. Perilipin-5 (Homo sapiens) + 1-acylglycerol-3-phosphate O-acyltransferase ABHD5 (Homo …. Split G. princeps luciferase complementation, 4 h. inhibition, % at 4 µM. 0.78% of 360,000 active. AID 602281, 2012;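 active = inhibition above the mean inhibition across every tested compound plus 3 SD, cut at about 22% in these data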;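 note: 0% = DMSO only wells and the 100% control is not disclosed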
# NS3 helicase inh – inhibitors of HCV NS3 helicase, primary screen, biochemical, Cy5 molecular beacon fluorescence; Hepatitis C virus NS3 helicase; NS3 helicase DNA unwinding; inhibition, % at 10.9 µM; 0.56% of 290,000 active; AID 1800, 2009;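 active = inhibition above the mean of all tested compounds plus 3 SD, set per campaign, cut at about 35% in these data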;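 note: 0% = DMSO wells and 100% = thioflavine S control wells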
#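 System: Hepatitis C virus NS3 helicase domain fragment enzyme | Reagent: Annealed dual-labelled DNA beacon duplex, ATP-started | Compound dosing: 10.9 µM single point, 0.8% DMSO | Incubation: 1 h reaction at 25 °C, ATP-initiated | Technique: Cy5 fluorescence | Evaluation: Percent inhibition from t60/t0 fluorescence ratio | Benchmarks: Low DMSO, high thioflavine S at 110 µM | Replication: Singlicate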
# APOBEC3G inh – APOBEC3G DNA deaminase inhibitors, primary screen, biochemical, fluorescence, single-stranded DNA substrate, uHTS; recombinant A3G, ssDNA deamination FAM/TAMRA fluorescence; inhibition, % at 20 µM; 0.28% of 330,000 active;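 active = inhibition of at least 40% at 20 µM, with no more than 30% in the related APOBEC3A deaminase screen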;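 note: plate controls were DMSO wells with A3G for no effect and wells lacking A3G enzyme for full effect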
# core dimer inh – inhibitors of HCV core protein dimerization, primary screen, biochemical, TR-FRET, high-throughput. inhibition, % at 5 µM. 0.33% of 300,000 active. TR-FRET GST/Flag-core106 dimerization, 1536-well;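 active = inhibition above the mean of all tested compounds plus 3 SD, set per screening campaign, cut at about 45% in these data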
#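 System: GST-tagged and Flag-tagged HCV core protein residues 1-106 / Input: core106 proteins, GST 13.5 nM and Flag 17 nM / Buffer or medium: KF-containing HEPES buffer, pH 7.45, DTT, CHAPS, BSA / Probe or stimulus: Eu-anti-GST and XL665-anti-Flag labelled anti-tag antibodies / Schedule: 4 h, 22.5 °C incubation / Technique: TR-FRET 671 and 617 nm emission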
# APOBEC3A inh – APOBEC3A ssDNA deaminase inhibitors, primary screen, selectivity assay for APOBEC3G inhibitor project, biochemical, FAM/TAMRA oligo cleavage fluorescence | DNA dC->dU-editing enzyme APOBEC-3A (Homo sapiens), P31941 | 0.41% of 330,000 active | inhibition, % at 20 µM | recombinant A3A, FAM/TAMRA ssDNA deamination fluorescence;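 active = at least 40% inhibition at 20 µM here, with at most 30% in a related deaminase screen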;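 note: plate controls were A3A with DMSO for no effect and wells lacking A3A enzyme for full effect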
# APOBEC3A confirm – APOBEC3A deaminase inhibitors, retest, confirmation, selectivity assay for APOBEC3G inhibitor project, biochemical, single concentration, fluorescence readout; 63% of 1,400 active; shares compounds with APOBEC3A inh; recombinant A3A, ssDNA deaminase UDG fluorescence assay; inhibition, % at 20 µM;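 active = inhibition reaching a set limit, 80% of the first screen's cutoff, at 20 µM in any replicate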;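 note: plate controls were DMSO wells with A3A for no effect and wells lacking A3A enzyme for full effect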
# UDG ctr A3A – E. coli UDG inhibitors, confirmation, counter-screen for APOBEC3A inhibitor project, biochemical, single concentration, fluorescence, FAM/TAMRA oligo. shares compounds with APOBEC3A inh. UDG counterscreen, FAM/TAMRA uracil oligo fluorescence. inhibition, % at 20 µM. 1,000 tested, under 10 active; call rule not given here
# The depositor's hits bear a star; · = not tested or not shown.
SMILES,PRMT1 inh,ABHD5-PLIN5 inh,NS3 helicase inh,APOBEC3G inh,core dimer inh,APOBEC3A inh,APOBEC3A confirm,UDG ctr A3A
CC(C)[C@H](NC(=O)C1CC1)C(=O)N1CCC[C@H]1C(=O)NCc1ccccc1,0.8,·,·,·,·,·,·,·
CCCCC[n+]1cccc2c3ccccc3ccc21,-0.8,1.7,-18.4,22.9,-3.3,54.8*,72.5*,-2.1
CCOC(=O)c1ccc2c(c1)N(CC)C(=O)c1ccccc1S2,·,3.0,-17.1,11.9,4.3,51.7*,72.4*,-3.1
Cc1ccc(/C=C/C(=O)N2CCN(S(=O)(=O)c3c(C)c(C)cc(C)c3C)CC2)o1,16.4,16.0,23.0,-7.0,36.7,-1.6,·,·
O=C(NC1CCCC1)C(c1ccccn1)N(C(=O)c1csnn1)c1ccc(F)cc1 (stereo not drawn),0.4,-4.4,-2.4,-6.0,-0.8,72.2*,-6.2,-2.8
CCN(CC)C(=O)CSc1ncnc2sccc12,-0.8,-0.1,8.0,-4.8,4.8,-1.4,·,·
CC1(C)CC(N2CCCC2)=CC(=[N+]2CCCCC2)C1,3.0,4.1,4.0,18.7,0.4,50.8*,70.5*,5.3
CCOc1ccc(CN2C(=O)c3ccccc3C2=O)cc1C(=O)NC1CC(C)(C)NC(C)(C)C1,-1.1,1.6,·,9.4,·,44.9*,63.9*,-3.1
CC(=O)OC1C2CCC1C([N+]1(C)CCCCC1)CC2 (stereo not drawn),-3.4,0.8,-5.6,8.2,-0.3,72.8*,72.9*,-1.3
COc1ccc(NC(=O)CCc2nnc3ccc(NCc4ccco4)nn23)cc1,-3.3,0.9,15.8,-3.1,0.0,-1.5,·,·
N#C/C(=C\c1ccc(C#N)cc1)C(=O)c1ccccc1,-1.6,11.3,23.6,·,·,·,·,·
CS(=O)(=O)c1ccc(-c2nnn(CC(N)=O)n2)cc1,-2.5,-4.1,7.3,8.0,-1.8,50.4*,17.0,·
COc1ccc(Cl)cc1N(CC(=O)Nc1ccc2c(c1)OCO2)S(C)(=O)=O,0.2,-3.9,-2.6,3.2,1.2,41.8*,7.6,·
N#C/C(=C/c1ccc(-c2ccccc2[N+](=O)[O-])o1)C(N)=O,-3.2,2.0,-0.8,-8.1,-2.3,-0.8,·,·
CCOc1ccc(NC(=O)c2cc3ccccc3cc2O)cc1,-0.3,-1.7,19.2,12.6,15.9,63.0*,51.6*,-3.4
CC(C)[N+](C)(C)CC(O)CN(c1ccccc1)c1ccccc1 (stereo not drawn),-5.1,-1.8,3.0,10.5,-2.5,60.7*,70.5*,0.1
CC(C)(C)c1cc(Cl)ccc1OCCn1ccnc1,2.3,-0.6,-9.0,-5.9,1.4,-3.7,·,·
CC(=O)Nc1ccc(NC(=O)C(C)OC(=O)c2ccc(S(=O)(=O)N3CCCCCC3)cc2)cc1 (stereo not drawn),-2.0,-3.1,·,-1.2,·,-1.5,·,·
CCCCn1c(N)c(N(CC)C(=O)c2ccc(Cl)c([N+](=O)[O-])c2)c(=O)[nH]c1=O,2.9,-12.0,13.2,1.9,-10.5,49.7*,28.5,·
COc1cc(OC)c(C(=O)N(CCc2ccccc2)Cc2ccccc2)cc1OC,0.1,6.0,-9.9,-2.1,1.5,64.9*,0.0,-2.1
